Screens (PubChem BioAssay)
CAL PDZ FP-1 = human CAL PDZ-peptide interaction inhibition; 330,000 tested, 0.02% active; purified CAL PDZ, TMR-peptide fluorescence polarization, 1 h; AID 504414; Q9HD26; inhibition, % at 20 µM;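 active means highest replicate inhibition of at least 40%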;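 further: plate controls were DMSO neutral control wells for no effect and unlabeled competitor peptide control wells for full effect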
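Control set: unlabelled peptide and DMSO controls / Material: purified CerCALP PDZ construct / Timing: 1 h incubation at room temperature before polarization reading / Doses: 20 µM, one dose / Detection: fluorescence polarization (mP)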
CAL PDZ FP-2 = CAL PDZ (human) peptide binding inhibition. 300,000 tested, 0.92% active. inhibition, % at 24.9 µM. purified CAL PDZ, TMR-peptide fluorescence polarization, 1 h. Q9HD26;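 active means mean inhibition of at least 30% with at least half of replicates also reaching 30%; inconclusive means no clear call, values can overlap the other calls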;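 further: 0% = DMSO neutral control and 100% = excess unlabeled competitor peptide PRC23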
DENV2 CPE = DENV2-induced cell death inhibition. DENV2-infected cells, cytopathic effect rescue, plate reader. CPE inhibition, % at 9.99 µM. 350,000 tested, 1.7% active; in the data active means CPE inhibition above about 20%, passing the limit was not always enough; inconclusive means no clear call, values can overlap the other calls; tested in BHK-21 cells;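 further: 0% = median of neutral control wells and 100% = median of positive control wells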
SIRT5 block = inhibitors of human sirtuin-5 desuccinylase | Q9NXA8 | Purified SirT5, succinyl-peptide AMC, trypsin-coupled fluorescence | inhibition, % at 15 µM | 330,000 tested, 1.1% active; in the data active means inhibition above about 15%; inconclusive means no clear call, values can overlap the other calls
Target sequence (Q9NXA8 whole entry, looked up): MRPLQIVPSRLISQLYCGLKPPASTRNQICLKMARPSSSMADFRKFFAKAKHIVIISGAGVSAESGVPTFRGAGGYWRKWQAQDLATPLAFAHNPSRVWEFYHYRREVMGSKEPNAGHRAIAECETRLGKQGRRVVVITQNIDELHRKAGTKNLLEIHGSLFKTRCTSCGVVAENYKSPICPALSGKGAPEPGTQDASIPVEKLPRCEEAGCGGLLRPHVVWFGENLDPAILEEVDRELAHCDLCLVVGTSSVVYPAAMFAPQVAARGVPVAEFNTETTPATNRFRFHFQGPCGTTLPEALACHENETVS
S100A4 MyoIIA = inhibitors of human S100A4 binding to myosin IIA peptide. P26447. S100A4/TAMRA-MyoIIA peptide fluorescence polarization. inhibition, % at 10.7 µM. 360,000 tested, 0.14% active. AID 652163;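 active means mean inhibition of at least 70% across replicates, with every replicate also reaching that level; inconclusive means mean inhibition reaches 70% but some replicates fall short; inactive means mean inhibition below 70%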
Target sequence (P26447 whole entry, looked up): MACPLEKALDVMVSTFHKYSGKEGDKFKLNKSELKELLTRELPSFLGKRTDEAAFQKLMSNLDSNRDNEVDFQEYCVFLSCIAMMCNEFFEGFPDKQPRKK
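Test system – S100A4 monomer (human) · Compound – single-point compound testing · Schedule – 5 min incubation before reading · Probe or stimulus – TAMRA-labelled myosin IIA heavy-chain peptide probe, 5 nM · Benchmarks – neutral control DMSO, positive control TFP · Medium – Calcium-containing HEPES buffer, pH 7.2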
ERAP1 HTS inh = inhibitors of human ERAP1 aminopeptidase | recombinant ERAP1, Leu-AMC fluorescence, 60 min | inhibition, % at 10.7 µM | Q9NZ08 | 340,000 tested, 0.15% active;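 active means mean replicate inhibition of at least 30%, or all replicates individually reaching that 30% level; inactive means mean below 30% and not every replicate reaching it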;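 further: 0% = neutral control wells and 100% = L-leucinethiol positive control wells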
The depositor's hits bear a star. Compounds with a hit are over-represented: about 2.9% of the library has one in this group of screens.

O=C(Nc1ccccc1)N1C[C@H]2[C@@H](c3ccccc31)[C@H](CO)N2Cc1ccccc1 was read as DENV2 CPE 57*, SIRT5 block -4, S100A4 MyoIIA 3 and ERAP1 HTS inh -2.
C[C@H](CO)N1C[C@H](C)[C@H](CN(C)C(=O)c2ccc3c(c2)OCO3)Oc2ncc(C3=CCCCC3)cc2C1=O was read as DENV2 CPE -11, SIRT5 block 5, S100A4 MyoIIA 9 and ERAP1 HTS inh -1.
CCOC(=O)C1=C(C)NC(C)=C(C(=O)OCC)C1C(=O)OCC(=O)NCc1ccccc1OC was read as CAL PDZ FP-1 0, CAL PDZ FP-2 88*, DENV2 CPE 2, S100A4 MyoIIA -3 and ERAP1 HTS inh 4.
For Cc1noc(C)c1NC(=O)Nc1ccc2c(c1)C(=O)N([C@@H](C)CO)C[C@@H](C)[C@@H](CN(C)C(=O)NC1CCCCC1)OCCCC[C@@H](C)O2 the results were DENV2 CPE 11, SIRT5 block -2, S100A4 MyoIIA -18 and ERAP1 HTS inh 3.
`Cc1ccc(C(=O)Oc2ccc(Cl)c3cccnc23)cc1[N+](=O)[O-]` gave CAL PDZ FP-1 -1 and CAL PDZ FP-2 6.
Screening Cc1ccccc1S(=O)(=O)N1CC[C@@H]2[C@@H](CO)N(C)c3ccc(-c4cccc(F)c4)cc3[C@@H]21 returned DENV2 CPE 44*.
For Nc1ccn([C@@H]2O[C@H](C(=O)N3CCN(C(=O)C(F)(F)F)CC3)[C@@H](O)[C@H]2O)c(=O)n1 the results were DENV2 CPE -8, SIRT5 block 2, S100A4 MyoIIA 17 and ERAP1 HTS inh 4.
`O=C(C[C@H]1C=C[C@H](NC(=O)Nc2ccc(C(F)(F)F)cc2)[C@H](CO)O1)NCc1cccc(F)c1` gave DENV2 CPE -3, SIRT5 block -1, S100A4 MyoIIA 7 and ERAP1 HTS inh 1.
C[C@H](CO)N1C[C@H](C)[C@@H](CN(C)Cc2ccc(C(F)(F)F)cc2)Oc2c(NC(=O)c3ccc(-c4nccs4)cc3)cccc2C1=O was read as DENV2 CPE -4, SIRT5 block 5, S100A4 MyoIIA 8 and ERAP1 HTS inh 1.
C[C@@H]1CCCCO[C@H](CN(C)C)[C@@H](C)CN([C@@H](C)CO)C(=O)c2cc(NS(=O)(=O)c3ccc(Cl)cc3)ccc2O1 was read as DENV2 CPE 8, SIRT5 block -1, S100A4 MyoIIA -18 and ERAP1 HTS inh 1.
`C[C@H]1CN([C@@H](C)CO)C(=O)c2cc(-c3ccc(F)cc3)cnc2O[C@@H]1CN(C)C(=O)c1ccc(F)cc1` gave DENV2 CPE 5, SIRT5 block -2, S100A4 MyoIIA 8 and ERAP1 HTS inh -3.
O=C(C=Cc1ccccc1)c1cc(Br)ccc1O was read as CAL PDZ FP-1 21, CAL PDZ FP-2 81*, DENV2 CPE -5, SIRT5 block 1, S100A4 MyoIIA -6 and ERAP1 HTS inh -4.
Screening Cc1ccccc1NC(=O)C1CCN(S(=O)(=O)c2ccc3c(c2)NC(=O)C(C)S3)CC1 (centres undefined) returned CAL PDZ FP-1 -3, CAL PDZ FP-2 -2, DENV2 CPE -1, SIRT5 block 0, S100A4 MyoIIA 111* and ERAP1 HTS inh -8.
Screening C=CCN1C(=O)[C@]2(O[C@H](CCO)[C@@H]([Si](C)(C)c3ccc(OC)cc3)[C@@H]2C)c2cc(NC(=O)[C@H](C)O)ccc21 returned DENV2 CPE 42*, SIRT5 block 2, S100A4 MyoIIA 1 and ERAP1 HTS inh -1.
`COc1ccc(S(=O)(=O)N(C)C[C@@H]2Oc3ccc(NC(=O)Cc4ccccc4)cc3C(=O)N([C@@H](C)CO)C[C@@H]2C)cc1` gave DENV2 CPE 20, SIRT5 block 0, S100A4 MyoIIA 0 and ERAP1 HTS inh 1.
For COc1ccc2c3c([nH]c2c1)[C@@H](CO)N(Cc1cccc(F)c1)CC31CCN(CC2CC2)CC1 the results were DENV2 CPE -31.
`CC1(C)CC[C@]2(C(=O)O[C@@H]3O[C@H](CO)[C@@H](O)[C@H](O)[C@H]3O)CC[C@]3(C)C(=CCC4[C@@]5(C)CC[C@H](O[C@@H]6O[C@H](C(=O)O)[C@@H](O[C@H]7OC[C@@H](O)[C@@H](O)[C@@H]7O)[C@H](O)[C@H]6O)C(C)(C)C5CC[C@]43C)[C@@H]2C1` (some centres undefined) gave CAL PDZ FP-1 -3, CAL PDZ FP-2 -8, DENV2 CPE 81* and S100A4 MyoIIA -5.
